{"source": "paper PMC9306447", "about": "(Clinical Cancer Research, 2022)", "key": {"[1]": {"assay": "Steady-state plasma PK of total and unbound ceritinib", "type": "in vivo, human", "conditions": "for Css,max / Tss,max: plasma"}, "FAK": {"system": "FAK", "conditions": "read-out: biochemical IC50; cited from earlier work"}, "[2]": {"assay": "Ceritinib concentrations in brain tumor and CSF and extent of CNS penetration", "type": "in vivo, human", "conditions": "for Total drug tumor conc. EN / Unbound drug tumor conc. EN: enhancing tumor; for Total drug tumor conc. NE / Unbound drug tumor conc. NE: nonenhancing tumor"}, "[3]": {"system": "ALK(+) NSCLC brain metastases", "conditions": "ASCEND-1, cited from earlier work"}, "[4]": {"assay": "Fraction unbound in brain tumor tissue by equilibrium dialysis", "type": "in vitro ADME, human", "conditions": "for Fraction unbound EN: enhancing tumor tissue; for Fraction unbound NE: nonenhancing tumor tissue", "summary_of_the_method": "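Patients with brain metastasis or recurrent glioblastoma took the test compound orally for 10 days: 750 mg/day fasted or 450 mg/day with food. Tumor was resected 2 to 4, 6 to 8 or 23 to 25 h after the 10th dose. Regions were gadolinium-enhancing or, for glioblastoma, also nonenhancing, defined by preoperative MRI and intraoperative neuronavigation. Fraction unbound was measured by equilibrium dialysis, with total drug by LC-MS/MS.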"}, "IGF1R": {"system": "IGF1R", "conditions": "read-out: biochemical IC50; cited from earlier work"}, "human plasma proteins": {"system": "human plasma proteins", "assay": "Fraction unbound in plasma by equilibrium dialysis", "type": "in vitro ADME", "conditions": "patient plasma; median and range", "summary_of_the_method": "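Patient plasma came from subjects dosed orally with the test compound for 10 days (750 mg/day fasted or 450 mg/day fed). Blood was sampled on day 9 and intraoperatively, centrifuged at 4°C, 1,500 g for 10 min, and the plasma stored at −80°C. Fraction unbound was measured by equilibrium dialysis; unbound concentration is total concentration (LC-MS/MS) times fraction unbound.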"}, "[5]": {"assay": "Clinical safety, adverse events graded by CTCAE", "type": "in vivo, human", "conditions": "10 patients"}, "[6]": {"system": "ALK(+) NSCLC with brain metastases", "conditions": "across all four arms of ASCEND-7; cited from earlier work"}, "[7]": {"conditions": "daily dose; cited from earlier work"}, "[8]": {"conditions": "total ceritinib, arithmetic mean of 10 patients (750 or 450 mg/day)"}, "[9]": {"conditions": "total ceritinib, geometric mean of 10 patients (750 or 450 mg/day)"}, "[10]": {"conditions": "unbound ceritinib, arithmetic mean of 10 patients (750 or 450 mg/day)"}, "[11]": {"conditions": "unbound ceritinib, geometric mean of 10 patients (750 or 450 mg/day)"}, "[12]": {"conditions": "mean of patients, all time points"}, "[13]": {"conditions": "median of patients, all time points"}, "[14]": {"conditions": "individual patients 7, 9, 13, 6–8 h after 10th dose, 450 mg/day"}, "[15]": {"conditions": "individual patients 8, 14, 23–25 h after 10th dose, 450 mg/day"}, "[16]": {"conditions": "individual patients 5, 11, 2–4 h after 10th dose, 450 mg/day"}, "[17]": {"conditions": "individual patients 7, 9, 13 (resection 6–8 h)"}, "[18]": {"conditions": "individual patients 8, 14 (resection 23–25 h)"}, "[19]": {"conditions": "median (range given) of patients"}}, "note": "Values joined by “and” are separate entries in the source; they are usually repeats but may differ in a detail not shown here. Equal values may be shown once. Read-outs that look alike come from different tables or passages of the source.", "data": [{"compound": "Cc1cc(Nc2ncc(Cl)c(Nc3ccccc3S(=O)(=O)C(C)C)n2)c(OC(C)C)cc1C1CCNCC1", "note": "[ceritinib, 5-chloro-N2-(2-isopropoxy-5-methyl-4-(piperidin-4-yl)phenyl)-N4-(2-(isopropylsufonyl)phenyl)pyrimidine-2,4-diamine]", "values": [{"measurement": "Css,max", "setting": "[1]; [8]", "result": 1279, "unit": "nM"}, {"measurement": "Tss,max", "setting": "[1]; [8]", "result": 6.1, "unit": "h"}, {"measurement": "Css,max", "setting": "[1]; [9]", "result": 1230, "unit": "nM"}, {"measurement": "Tss,max", "setting": "[1]; [9]", "result": 5.9, "unit": "h"}, {"measurement": "CL/F", "setting": "[1]; [8]", "result": 42.5, "unit": "L/h"}, {"measurement": "fluctuation between steady-state peak and trough plasma concentrations", "setting": "[1]; total ceritinib, geometric mean", "result": 1.4, "unit": "fold"}, {"measurement": "CL/F", "setting": "[1]; total ceritinib, individual patients 1-3 (brain metastases), 750 mg/day fasted", "result": "29.8 L/h and 66.9 L/h and 54.6 L/h"}, {"measurement": "CL/F", "setting": "[1]; total ceritinib, individual patients 5-14 (glioblastoma), 450 mg/day with food", "result": "35.9 L/h and 39.8 L/h and 34.1 L/h and 34.7 L/h and 40.8 L/h and 37.8 L/h and 50.1 L/h"}, {"measurement": "Css,max", "setting": "[1]; [10]", "result": 19, "unit": "nM"}, {"measurement": "Tss,max", "setting": "[1]; [10]", "result": 9.3, "unit": "h"}, {"measurement": "Css,max", "setting": "[1]; [11]", "result": 15, "unit": "nM"}, {"measurement": "Tss,max", "setting": "[1]; [11]", "result": 7.0, "unit": "h"}, {"measurement": "IC50", "setting": "FAK", "result": 30, "unit": "nM"}, {"measurement": "CSF concentration", "setting": "[2]; individual patient 14, 23–25 h after 10th dose, 450 mg/day", "result": 0.015, "unit": "µM"}, {"measurement": "CSF concentration", "setting": "[2]; individual patients 7, 13, 6–8 h after 10th dose, 450 mg/day", "result": "0.003 µM and 0.015 µM"}, {"measurement": "CSF concentration", "setting": "[2]; [12]", "result": 0.022, "unit": "µM"}, {"measurement": "CSF concentration", "setting": "[2]; [13]", "result": 0.012, "unit": "µM"}, {"measurement": "Total drug tumor conc. EN", "setting": "[2]; [14]", "result": "17.770 nmol/mg and 28.484 nmol/mg and 58.893 nmol/mg"}, {"measurement": "Unbound drug tumor conc. EN", "setting": "[2]; [14]", "result": "0.001 nmol/mg and 0.043 nmol/mg and 0.018 nmol/mg"}, {"measurement": "Total drug tumor conc. EN", "setting": "[2]; [15]", "result": "18.340 nmol/mg and 43.715 nmol/mg"}, {"measurement": "Unbound drug tumor conc. EN", "setting": "[2]; [15]", "result": "0.055 nmol/mg and 0.063 nmol/mg"}, {"measurement": "Total drug tumor conc. EN", "setting": "[2]; [12]", "result": 46.954, "unit": "nmol/mg"}, {"measurement": "Unbound drug tumor conc. EN", "setting": "[2]; [12]", "result": 0.117, "unit": "nmol/mg"}, {"measurement": "Total drug tumor conc. EN", "setting": "[2]; [13]", "result": 36.100, "unit": "nmol/mg"}, {"measurement": "Unbound drug tumor conc. EN", "setting": "[2]; [13]", "result": 0.048, "unit": "nmol/mg"}, {"measurement": "unbound concentration in enhancing tumor", "setting": "[2]; median", "result": 48, "unit": "nM"}, {"measurement": "unbound concentration in nonenhancing tumor", "setting": "[2]; median", "result": 6, "unit": "nM"}, {"measurement": "Total drug tumor conc. NE", "setting": "[2]; [16]", "result": "36.351 nmol/mg and 1.259 nmol/mg"}, {"measurement": "Unbound drug tumor conc. NE", "setting": "[2]; [16]", "result": "0.017 nmol/mg and BLQ"}, {"measurement": "Total drug tumor conc. NE", "setting": "[2]; [12]", "result": 9.674, "unit": "nmol/mg"}, {"measurement": "Unbound drug tumor conc. NE", "setting": "[2]; [12]", "result": 0.008, "unit": "nmol/mg"}, {"measurement": "Total drug tumor conc. NE", "setting": "[2]; [13]", "result": 2.771, "unit": "nmol/mg"}, {"measurement": "Unbound drug tumor conc. NE", "setting": "[2]; [13]", "result": 0.006, "unit": "nmol/mg"}, {"measurement": "intracranial disease control rate", "setting": "[3]; ALKi-naïve patients (15/19)", "result": 78.9, "unit": "%"}, {"measurement": "intracranial disease control rate", "setting": "[3]; ALKi-pretreated patients (49/75)", "result": 65.3, "unit": "%"}, {"measurement": "Fraction unbound EN", "setting": "[4]; individual patients 1, 2, 3, 5, 11 (resection 2–4 h)", "result": "1.618% and 0.039% and 0.047% and 0.056%"}, {"measurement": "Fraction unbound EN", "setting": "[4]; [17]", "result": "0.006% and 0.153% and 0.030%"}, {"measurement": "Fraction unbound EN", "setting": "[4]; [18]", "result": "0.298% and 0.144%"}, {"measurement": "Fraction unbound EN", "setting": "[4]; [19]", "result": "0.006%–1.6% and 0.051%"}, {"measurement": "Fraction unbound NE", "setting": "[4]; individual patients 5, 11 (resection 2–4 h)", "result": "0.045% and 0.006%"}, {"measurement": "Fraction unbound NE", "setting": "[4]; [17]", "result": "0.006% and 0.163% and 0.030%"}, {"measurement": "Fraction unbound NE", "setting": "[4]; [18]", "result": "0.090% and 0.213%"}, {"measurement": "Fraction unbound NE", "setting": "[4]; [19]", "result": "0.045% and 0.006%–0.21%"}, {"measurement": "fraction unbound in the tumor relative to the median value", "setting": "[4]; patient 1, breast cancer brain metastasis", "result": "approximately 30 fold"}, {"measurement": "IC50", "setting": "IGF1R", "result": 8, "unit": "nM"}, {"measurement": "fraction unbound in human plasma", "setting": "human plasma proteins", "result": "1.4% and 0.6%–2.6%"}, {"measurement": "tolerability of presurgical ceritinib", "setting": "[5]; 10-day presurgical course", "result": "well tolerated"}, {"measurement": "severity of toxicities at least possibly related to ceritinib", "setting": "[5]; CTCAE 4.0", "result": "minor (CTCAE 4.0 grades 1 and 2)"}, {"measurement": "disease control rate (DCR), intracranial", "setting": "[6]", "result": "High disease control rate"}, {"measurement": "maximally tolerated dose (MTD)", "setting": "[7]", "result": 750, "unit": "mg"}]}]}
